Laboratory results: ChEMBL document CHEMBL5360548, “Fatty acids as molecular carriers in cleavable antifungal conjugates” (Eur J Med Chem, 2023)
In brackets after ≈: the same amount, converted by molar mass. Activity calls are given as the source filed them. No cut-off for these calls is given here.

Columns and labels:
Nakaseomyces glabratus = assay: Antifungal activity Candida glabrata DSM 11226 by two-fold dilution method; type: functional
In short: (§1)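 Serial two-fold broth microdilution MIC per CLSI M27-A3, in RPMI-1640 without bicarbonate, with L-glutamine, 2% glucose and 3.45% MOPS, pH 7.0. Conjugates tested at 512–1 µg mL-1, 5-FC at 64–0.125 µg mL-1. Strains maintained at 30 °C in YPD medium and stored on YPD agar.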

Debaryomyces hansenii = assay: Antifungal activity Candida famata DSM 3428 by two-fold dilution method; type: functional; in short: as §1
Diutina rugosa = assay: Antifungal activity Candida rugosa DSM 2031 by two-fold dilution method; type: functional; in short: as §1
Kluyveromyces marxianus = assay: Antifungal activity Candida pseudotropicalis KKP 324 by two-fold dilution method; type: functional; in short: as §1
Candida albicans [1] = assay: Antifungal activity Candida albicans ATCC 10231 by two-fold dilution method; type: functional; in short: as §1
[2] = Induction of hemolysis in human RBC at upto 200 ug/ml incubated for 30 mins by absorbance based microplate reader analysis relative to control; type: toxicity, cell-based, Erythrocyte; conditions: human red blood cells (erythrocytes), up to 200 µg/mL
In short: (§2)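 Human erythrocytes at 2 × 10^7 cells mL-1 in saline, exposed to two-fold dilutions from DMSO stocks (final 200–0.4 µg mL-1), 37 °C, 30 min, then centrifuged. Hemoglobin in supernatant read at A540. Percent hemolysis scaled between DMSO (0%) and Triton X-100 (100%) controls. EH50 interpolated as the concentration giving 50% of the positive-control A540.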

[3] = tested on: Meyerozyma guilliermondii; assay: Antifungal activity Candida guilliermondii DSM 11947 by two-fold dilution method; type: functional; in short: as §1
Pichia kudriavzevii = assay: Antifungal activity Candida krusei DSM 6128 by two-fold dilution method; type: functional; in short: as §1
Candida parapsilosis = assay: Antifungal activity Candida parapsilosis DSM 5784 by two-fold dilution method; type: functional; conditions: Lodderomyces parapsilosis; in short: as §1
Candida albicans [4] = assay: Antifungal activity Candida albicans ATCC 10231 at 512 ug/ml by two-fold dilution method; type: functional, organism-based; conditions: dose 512.0 µg/ml; in short: as §1
[5] = Induction of hemolysis in human RBC incubated for 30 mins by absorbance based microplate reader analysis; type: toxicity, cell-based, Erythrocyte; conditions: human red blood cells (erythrocytes); in short: as §2
[6] = Drug localization in cytoplasm of Candida cells measured after 1 hr by confocal microscopy based analysis; type: ADME, cell-based
In short: (§3)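 Candida from overnight YPD culture were washed, grown in RPMI-1640 at 30 °C with shaking from OD660 0.1 to 0.3, then resuspended in PBS to OD660 0.2. Fluorescent conjugate added to 50 µg mL-1 final and incubated at 30 °C, 150 rpm. Samples taken over time, washed 4× in PBS, imaged by confocal microscopy (ex 438, em 527 nm).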

[7] = Drug uptake in Candida glabrata cells assessed as increase in number of cells emitting green fluorescence measured after 10 to 30 mins by fluorescence based analysis; type: ADME, cell-based; conditions: nakaseomyces glabratus; time 10-30 min; in short: as §3

Row | Compound | MIC (Nakaseomyces glabratus) [µg/mL] | MIC (Debaryomyces hansenii) [µg/mL] | MIC (Diutina rugosa) [µg/mL] | MIC (Kluyveromyces marxianus) [µg/mL] | MIC (Candida albicans [1]) [µg/mL] | hemolysis at 0.5 h [2] [%] | MIC [3] [µg/mL] | MIC (Pichia kudriavzevii) [µg/mL] | MIC (Candida parapsilosis) [µg/mL] | Activity (Candida albicans [4]) | HC50 at 0.5 h [5] [µg/mL] | Drug uptake [6] | Drug uptake [7]
1 | CCCCCCCCCCCCCCCCCC(=O)Oc1cc(C)cc(C)c1C(C)(C)CC(=O)Oc1ncc(F)c(N)n1 | 32 (≈ 53.3 µM) | 256 (≈ 427 µM) | > 512 | 512 (≈ 854 µM) | 128 (≈ 213 µM) | < 5 | 256 (≈ 427 µM) | > 512 | 128 (≈ 213 µM) |  |  |  | 
2 | CCCCCCCCCCCCCCCCCC(=O)Oc1cc(C)cc(C)c1C(C)(C)CC(=O)NCCNc1ccc2c3c(cccc13)C(=O)N(CCCC)C2=O |  |  |  |  |  |  |  |  |  | inactive |  |  | 
3 | CCCCCCCCCCCC(=O)Oc1cc(C)cc(C)c1C(C)(C)CC(=O)NCCNc1ccc2c3c(cccc13)C(=O)N(CCCC)C2=O |  |  |  |  |  |  |  |  |  | inactive |  |  | 
4 | CCCCCCCCCCCCCCCC(=O)Oc1cc(C)cc(C)c1C(C)(C)CC(=O)NCCNc1ccc2c3c(cccc13)C(=O)N(CCCC)C2=O |  |  |  |  |  |  |  |  |  | inactive |  |  | 
5 | CC(=O)Oc1cc(C)cc(C)c1C(C)(C)CC(=O)Oc1ncc(F)c(N)n1 | 8 (≈ 21.3 µM) | 8 (≈ 21.3 µM) | 32 (≈ 85.2 µM) | 64 (≈ 170 µM) | 16 (≈ 42.6 µM) | < 5 | 16 (≈ 42.6 µM) | > 512 | 4 (≈ 10.7 µM) |  |  |  | 
6 | CCCCCCCCCCCCCC(=O)Oc1cc(C)cc(C)c1C(C)(C)CC(=O)NCCNc1ccc2c3c(cccc13)C(=O)N(CCCC)C2=O |  |  |  |  |  |  |  |  |  | inactive |  |  | 
7 | CCCCCCCCCC(=O)Oc1cc(C)cc(C)c1C(C)(C)CC(=O)NCCNc1ccc2c3c(cccc13)C(=O)N(CCCC)C2=O |  |  |  |  |  |  |  |  |  | inactive |  |  | 
8 | Nc1nc(=O)[nH]cc1F [FLUCYTOSINE] | 0.5 (≈ 3.87 µM) | 1 (≈ 7.75 µM) | 2 (≈ 15.5 µM) | 1 (≈ 7.75 µM) | 1 (≈ 7.75 µM) |  | 0.5 (≈ 3.87 µM) | > 512 | 2 (≈ 15.5 µM) |  |  |  | 
9 | CCCCCCCCCCCCCC(=O)Oc1cc(C)cc(C)c1C(C)(C)CC(=O)Oc1ncc(F)c(N)n1 | 2 (≈ 3.68 µM) | 4 (≈ 7.36 µM) | 16 (≈ 29.4 µM) | 32 (≈ 58.9 µM) | 4 (≈ 7.36 µM) | < 5 | 8 (≈ 14.7 µM) | 512 (≈ 942 µM) | 4 (≈ 7.36 µM) |  |  |  | 
10 | C[C@@H]1[C@H](O)[C@@H](C)/C=C/C=C/C=C/C=C/C=C/C=C/C=C/[C@H](O[C@@H]2O[C@H](C)[C@@H](O)[C@H](N)[C@@H]2O)C[C@@H]2O[C@](O)(C[C@@H](O)C[C@@H](O)[C@H](O)CC[C@@H](O)C[C@@H](O)CC(=O)O[C@H]1C)C[C@H](O)[C@H]2C(=O)O [AMPHOTERICIN B] |  |  |  |  |  |  |  |  |  |  | 3.46 |  | 
11 | CCCCCCCCCCCCCCCC(=O)Oc1cc(C)cc(C)c1C(C)(C)CC(=O)Oc1ncc(F)c(N)n1 | 8 (≈ 14 µM) | 16 (≈ 28 µM) | 64 (≈ 112 µM) | 128 (≈ 224 µM) | 16 (≈ 28 µM) | < 5 | 32 (≈ 56 µM) | > 512 | 8 (≈ 14 µM) |  |  |  | 
12 | CCCCCCCCCC(=O)Oc1cc(C)cc(C)c1C(C)(C)CC(=O)Oc1ncc(F)c(N)n1 | 4 (≈ 8.2 µM) | 8 (≈ 16.4 µM) | 16 (≈ 32.8 µM) | 32 (≈ 65.6 µM) | 8 (≈ 16.4 µM) | < 5 | 8 (≈ 16.4 µM) | 256 (≈ 525 µM) | 4 (≈ 8.2 µM) |  |  |  | 
13 | CCCCCCCC(=O)Oc1cc(C)cc(C)c1C(C)(C)CC(=O)NCCNc1ccc2c3c(cccc13)C(=O)N(CCCC)C2=O |  |  |  |  |  |  |  |  |  | inactive |  | Active | Active
14 | CCCCN1C(=O)c2cccc3c(NCCNC(=O)CC(C)(C)c4c(C)cc(C)cc4OC(C)=O)ccc(c23)C1=O |  |  |  |  |  |  |  |  |  | inactive |  |  | 
15 | CCCCCCCCCCCC(=O)Oc1cc(C)cc(C)c1C(C)(C)CC(=O)Oc1ncc(F)c(N)n1 | 4 (≈ 7.76 µM) | 4 (≈ 7.76 µM) | 16 (≈ 31 µM) | 64 (≈ 124 µM) | 8 (≈ 15.5 µM) | < 5 | 8 (≈ 15.5 µM) | 256 (≈ 496 µM) | 4 (≈ 7.76 µM) |  |  |  | 
16 | CCCCCCCC(=O)Oc1cc(C)cc(C)c1C(C)(C)CC(=O)Oc1ncc(F)c(N)n1 | 2 (≈ 4.35 µM) | 4 (≈ 8.7 µM) | 16 (≈ 34.8 µM) | 32 (≈ 69.6 µM) | 8 (≈ 17.4 µM) | < 5 | 8 (≈ 17.4 µM) | 128 (≈ 279 µM) | 4 (≈ 8.7 µM) |  |  |  | 
